Legend:
[1] = Antiproliferative activity against human KB/VCR cells after 72 hrs by sulforhodamine B assay; assay type: functional, cell-based
Outline: (§1)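 Cells grown in ATCC-specified medium with 10% heat-inactivated FBS, penicillin/streptomycin and 10 mM Hepes, at 37 °C under 5% CO2. Seeded, cultured overnight, then exposed to gradient concentrations for 72 h. Growth read by SRB staining; inhibition % = [1−(A450 treated/A450 control)]×100. IC50 obtained by the Logit method from independent experiments.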

[2] = Half life in human liver microsomes at 0.1 uM up to 60 mins by LC-MS/MS analysis; assay type: ADME, microsome
Outline: (§2)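 Compound at 0.1 μM final (0.01% DMSO, 0.005% BSA) incubated at 37 °C with human, rat or mouse liver microsomes (0.33 mg/mL protein) in 0.1 M Tris/HCl pH 7.4, with 5 mM MgCl2 and 1 mM NADPH. Samples taken at 0, 7, 17, 30 and 60 min, quenched by methanol precipitation, centrifuged, and parent measured by LC-MS/MS. T1/2 and Clint derived.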

[3] = Half life in rat liver microsomes at 0.1 uM up to 60 mins by LC-MS/MS analysis; assay type: ADME, microsome; outline: as §2
Liver [4] = test: Intrinsic clearance in human liver microsomes assessed as per mg protein up to 60 mins by LC-MS/MS analysis; assay type: ADME, microsome; settings: 1 h; outline: as §2
Liver [5] = test: Intrinsic clearance in rat liver microsomes assessed per mg protein up to 60 mins by LC-MS/MS analysis; assay type: ADME, microsome; settings: 1 h
Outline: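 Liver microsomes (0.33 mg/mL protein) in 0.1 M Tris/HCl pH 7.4 with 5 mM MgCl2, 1 mM NADPH, compound at 0.1 μM final (0.01% DMSO, 0.005% BSA), 37 °C; samples at 0, 7, 17, 30, 60 min quenched in methanol, centrifuged, LC-MS/MS; T1/2 and Clint per g protein derived.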

Liver [6] = test: Intrinsic clearance in mouse liver microsomes assessed per mg protein up to 60 mins by LC-MS/MS analysis; assay type: ADME, microsome; settings: 1 h; outline: as §2
[7] = Half life in Sprague-Dawley rat at 3.0 mg/kg, po; assay type: ADME, organism-based; settings: in vivo
Outline: (§3)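 Male SD rats dosed i.v. at 1.0 mg/kg or orally at 3.0 mg/kg. Vehicle is DMSO, Tween 80 and normal saline. Plasma concentration–time data give CL, Vss, T1/2, Cmax, Tmax, MRT, AUC and oral bioavailability F.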

[8] = Tmax in Sprague-Dawley rat at 3.0 mg/kg, po; assay type: ADME, organism-based; settings: in vivo
Outline: (§4)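 Male SD rats dosed orally at 3.0 mg/kg in DMSO/Tween 80/normal saline; plasma profile gives T1/2, Cmax, Tmax, AUC, MRT; F from comparison with 1.0 mg/kg i.v. dosing.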

[9] = Cmax in Sprague-Dawley rat at 3.0 mg/kg, po; assay type: ADME, organism-based; design: dose 3 mg/kg, route oral; settings: in vivo; outline: as §3
[10] = AUC in Sprague-Dawley rat at 3.0 mg/kg, po; assay type: ADME, organism-based; settings: in vivo; outline: as §3
[11] = AUC in Sprague-Dawley rat at 1.0 mg/kg, iv; assay type: ADME, organism-based; settings: in vivo; outline: as §3
[12] = Clearance in Sprague-Dawley rat at 1.0 mg/kg, iv; assay type: ADME, organism-based; settings: in vivo; outline: as §3
[13] = MRT (infinity) in Sprague-Dawley rat at 3.0 mg/kg, po; assay type: ADME, organism-based; settings: in vivo; outline: as §4
[14] = MRT (infinity) in Sprague-Dawley rat at 1.0 mg/kg, iv; assay type: ADME, organism-based; settings: in vivo
Outline: (§5)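 Male SD rats given 1.0 mg/kg i.v. in DMSO/Tween 80/normal saline vehicle; plasma concentration–time profile used for clearance, Vss, MRT.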

[15] = Volume of distribution at steady state in Sprague-Dawley rat at 1.0 mg/kg, iv; assay type: ADME, organism-based; settings: in vivo, read-out: Vdss; outline: as §5
[16] = Oral bioavailability in Sprague-Dawley rat at 3.0 mg/kg; assay type: ADME, organism-based; settings: in vivo; outline: as §4
HUVEC = test: Antiproliferative activity against human HUVEC cells after 72 hrs by sulforhodamine B assay; assay type: cell-based; outline: as §1
MGC-803 = test: Antiproliferative activity against human MGC803 cells after 72 hrs by sulforhodamine B assay; assay type: functional, cell-based; settings: MGC-803, 72 h; outline: as §1
[17] = Antiproliferative activity against human HepG cells after 72 hrs by sulforhodamine B assay; assay type: functional, cell-based; outline: as §1
DU-145 = test: Antiproliferative activity against human DU145 cells after 72 hrs by sulforhodamine B assay; assay type: functional, cell-based; settings: DU-145, 72 h; outline: as §1
NCI-H460 = test: Antiproliferative activity against human H460 cells after 72 hrs by sulforhodamine B assay; assay type: functional, cell-based; settings: NCI-H460, 72 h; outline: as §1
HCT-116 [18] = test: Induction of apoptosis in human HCT116 cells assessed as late apoptotic cells at 0.5 uM after 48 hrs by Annexin V-FITC/propidium iodide staining-based FACS analysis (reference value: 5.74%); assay type: functional
HCT-116 [19] = test: Induction of apoptosis in human HCT116 cells assessed as early apoptotic cells at 2 uM after 48 hrs by Annexin V-FITC/propidium iodide staining-based FACS analysis (reference value: 2.35%); assay type: functional
HCT-116 [20] = test: Induction of apoptosis in human HCT116 cells assessed as late apoptotic cells at 2 uM after 48 hrs by Annexin V-FITC/propidium iodide staining-based FACS analysis (reference value: 5.74%); assay type: functional
HCT-116 [21] = test: Induction of apoptosis in human HCT116 cells pretreated with Z-VAD-FMK pan-caspase inhibitor for 1 hr assessed as early apoptotic cells at 0.5 uM after 48 hrs by Annexin V-FITC/propidium iodide staining-based FACS analysis (reference value: 1.34%); assay type: functional; design: scale not given: the % may be the effect or the level left
HCT-116 [22] = test: Induction of apoptosis in human HCT116 cells pretreated with Z-VAD-FMK pan-caspase inhibitor for 1 hr assessed as late apoptotic cells at 0.5 uM after 48 hrs by Annexin V-FITC/propidium iodide staining-based FACS analysis (reference value: 3.15%); assay type: functional; design: scale not given: the % may be the effect or the level left
HCT-116 [23] = test: Induction of apoptosis in human HCT116 cells pretreated with Z-VAD-FMK pan-caspase inhibitor for 1 hr assessed as late apoptotic cells at 1 uM after 48 hrs by Annexin V-FITC/propidium iodide staining-based FACS analysis (reference value: 3.15%); assay type: functional; design: scale not given: the % may be the effect or the level left
HCT-116 [24] = test: Induction of apoptosis in human HCT116 cells pretreated with Z-VAD-FMK pan-caspase inhibitor for 1 hr assessed as early apoptotic cells at 2 uM after 48 hrs by Annexin V-FITC/propidium iodide staining-based FACS analysis (reference value: 1.34%); assay type: functional; design: scale not given: the % may be the effect or the level left
HCT-116 [25] = test: Induction of apoptosis in human HCT116 cells pretreated with Z-VAD-FMK pan-caspase inhibitor for 1 hr assessed as late apoptotic cells at 2 uM after 48 hrs by Annexin V-FITC/propidium iodide staining-based FACS analysis (reference value: 3.15%); assay type: functional; design: scale not given: the % may be the effect or the level left
Mus musculus [26] = test: Toxicity in BALB/C nude mouse xenografted with human HCT116 cells assessed as body weight loss at 10 mg/kg, iv once daily for 14 days starting on day 14 post tumor implantation measured every 4 days during compound dosing; assay type: organism-based; settings: in vivo
Outline: (§6)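 Male BALB/c nude mice (18–20 g) with subcutaneous HCT116 implants in right axilla; treatment from day 14 once tumors exceeded 100 mm3, randomized (6/treated, 10/control group); 10 mg/kg i.v. or 30 mg/kg i.p. daily for 14 days in 1% DMSO/saline; 5-FU 15 mg/kg as reference; body weight tracked, mean ± SD of 6 mice.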

Mus musculus [27] = test: Toxicity in BALB/C nude mouse xenografted with human HCT116 cells assessed as body weight loss at 30 mg/kg, ip once daily for 14 days starting on day 14 post tumor implantation measured every 4 days during compound dosing; assay type: organism-based; settings: in vivo; outline: as §6

half-life at 0.1 µM [2]: 1.49 h
half-life at 0.1 µM [3]: 1.26 h
intrinsic clearance (Liver [4]): 23.5 mL/min/g
intrinsic clearance (Liver [5]): 27.7 mL/min/g
intrinsic clearance (Liver [6]): 38.5 mL/min/g
half-life [7]: 2.58 h
Tmax [8]: 0.25 h
Cmax [9]: 33.7 ng/mL
AUC [10]: 81.4 ng·h/mL
AUC [11]: 114 ng·h/mL
clearance [12]: 176 mL/min/kg
MRT inf [13]: 3.72 h
MRT inf [14]: 0.835 h
Vd [15]: 7.98 L/kg
bioavailability [16]: 21%
IC50 (MGC-803): 260 nM
IC50 (DU-145): 220 nM
IC50 (NCI-H460): 170 nM
SMILES: CCN(CC)CCCn1c2c(c3ccccc3c1=O)C(=O)C(=O)c1cc(C)oc1-2
IC50 [1]: 330 nM
IC50 (HUVEC): 2520 nM
IC50 [17]: 1310 nM
Activity (HCT-116 [18]): 4.19%
Activity (HCT-116 [19]): 23.98%
Activity (HCT-116 [20]): 32.63%
Activity (HCT-116 [21]): 1.53%
Activity (HCT-116 [22]): 4.09%
Activity (HCT-116 [23]): 6.47%
Activity (HCT-116 [24]): 11.88%
Activity (HCT-116 [25]): 22.49%
Activity (Mus musculus [26]): Non-Toxic
Activity (Mus musculus [27]): Non-Toxic
